Data set [1] can be described thus: Drug level in anesthetized Sprague-Dawley rat plasma at 5 mg/kg, iv after 3 mins. Format: ADME, organism-based. More on the design: dose 5 mg/kg, route intravenous. The method in brief: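 Male SD rats under inactin (100 mg/kg). Femoral artery catheter for pressure, femoral vein for dosing, left ventricular catheter via the carotid for LVP; LV dp/dt_max derived from LVP. Vehicle (60% propylene glycol/water, 1 mL/kg) given first, compound 45 min later. Values are % change from baseline at 3 min after 5 mg/kg iv, with blood drawn at 3 min; n = 2–3.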

The nature of data set [2]: Drug level in Sprague-Dawley rat plasma at 10 mg/kg, po after 2 hrs. The format is ADME, organism-based. More on the design: dose 10 mg/kg, route oral. The method in brief: (§1)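 SD rats dosed orally at 10 mg/kg; brain (nmol/g) and plasma levels measured 2 h later.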
The nature of data set [3]: Drug level in mdr1a expressing wild type CF1 mouse plasma at 10 mg/kg, po after 2 hrs. The format is ADME, organism-based. Further details: dose 10 mg/kg, route oral. The method in brief:
(§2)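 CF-1 mice, mdr1a (−/−) and (+/+), dosed orally at 10 mg/kg; brain and plasma concentrations taken 2 h after dosing; mean of n = 3.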

Data set [4] can be described thus: Volume of distribution at steady state in rhesus monkey at 1 mg/kg, po and 0.3 mg/kg, iv. Format: ADME, organism-based, Macaca mulatta. The following applies: in vivo, read-out: Vdss. The method in brief:
(§3)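 Pharmacokinetic parameters are the mean of n = 3 animals. Rats were dosed 1 mg/kg iv and 3 mg/kg po; rhesus monkeys 0.3 mg/kg iv and 1 mg/kg po.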

Data set [5] is described as follows: Bioavailability in rhesus monkey at 1 mg/kg, po and 0.3 mg/kg, iv. Format: ADME, organism-based, Macaca mulatta. Particulars: in vivo.
A short description of data set [6]: AUC (0 to infinity) in rhesus monkey at 1 mg/kg, po. Particulars: plasma. The format is ADME, organism-based, Macaca mulatta. More on the design: time infinity, dose 1 mg/kg, route oral. The method in brief:
(§4)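 PK in rats (oral 3 mg/kg, iv 1 mg/kg) and rhesus monkeys (oral 1 mg/kg, iv 0.3 mg/kg); values are means of n = 3.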

Data set [7] in a line: AUC (0 to infinity) in Sprague-Dawley rat at 3 mg/kg, po. Format: ADME, organism-based. Further details: time infinity, dose 3 mg/kg, route oral. The following applies: plasma. The method in brief:
as §4

A short description of data set [8]: Ratio of drug level in brain to plasma in mdr1a expressing wild type CF1 mouse at 10 mg/kg, po after 2 hrs. The format is ADME, organism-based. More on the design: dose 10 mg/kg, route oral. Particulars: read-out: BPR. The method in brief:
(§5)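 P-gp-deficient mdr1a (−/−) and wild-type mdr1a (+/+) CF-1 mice were dosed orally at 10 mg/kg. Brain (nmol/g) and plasma levels were taken 2 h post-dose, n = 3. The ratio was calculated from the mean values.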

Data set [9] relates to Brain. Nature of the data set: Drug level in Sprague-Dawley rat brain at 10 mg/kg, po after 2 hrs. The format is ADME, organism-based. More on the design: dose 10 mg/kg, route oral. Particulars: in vivo. The method in brief:
as §1

Data set [10] deals with Brain. Nature of the data set: Drug level in mdr1a expressing wild type CF1 mouse brain at 10 mg/kg, po after 2 hrs. Format: ADME, organism-based. Further details: dose 10 mg/kg, route oral. The following applies: in vivo. The method in brief: as §2
Data set [11] is described as follows: Drug level in anesthetized Beagle dog plasma at 5 mg/kg, iv infused over 10 mins measured immediately after end of dosing. The format is ADME, organism-based, Canis lupus familiaris. More on the design: dose 5 mg/kg, route intravenous. The method in brief:
(§6)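 Dogs were anesthetized and, after surgery, stabilized at least 1 h before baseline readings. Doses of 1, 2 and 5 mg/kg were infused iv over 10 min each (cumulative 1, 3, 8 mg/kg). QTc, MAP, LVSP, CO, HR and LV dp/dt_max were read at 0, 10 and 20 min as maximum % change from baseline. Plasma was sampled at the end of each dosing period; n = 3.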

Data set [12] in a line: Volume of distribution at steady state in Sprague-Dawley rat at 3 mg/kg, po and 1 mg/kg, iv. The format is ADME, organism-based. The following applies: in vivo, read-out: Vdss. The method in brief: as §3
Data set [13] can be described thus: Cmax in rhesus monkey at 1 mg/kg, po and 0.3 mg/kg, iv. Format: ADME, organism-based, Macaca mulatta. Particulars: in vivo. The method in brief:
as §4

Data set [14] relates to Brain. Nature of the data set: Drug level in mdr1a deficient CF1 mouse brain at 10 mg/kg, po after 2 hrs. The format is ADME, organism-based. Further details: dose 10 mg/kg, route oral. Particulars: in vivo. The method in brief:
as §2

Data set [15] is described as follows: Drug level in mdr1a deficient CF1 mouse plasma at 10 mg/kg, po after 2 hrs. Format: ADME, organism-based. More on the design: dose 10 mg/kg, route oral. The method in brief:
as §2

The nature of data set [16]: Drug level in anesthetized Beagle dog plasma at 2 mg/kg, iv infused over 10 mins measured immediately after end of dosing. The format is ADME, organism-based, Canis lupus familiaris. Further details: dose 2 mg/kg, route intravenous. The method in brief: as §6
The nature of data set [17]: Bioavailability in Sprague-Dawley rat at 3 mg/kg, po and 1 mg/kg, iv. Format: ADME, organism-based. The following applies: in vivo. The method in brief: as §4
Data set [18] in a line: Drug level in anesthetized Beagle dog plasma at 1 mg/kg, iv infused over 10 mins measured immediately after end of dosing. Further details: dose 1 mg/kg, route intravenous. The format is ADME, organism-based, Canis lupus familiaris. The method in brief: as §6
The nature of data set [19]: Ratio of drug level in brain to plasma in mdr1a deficient CF1 mouse at 10 mg/kg, po after 2 hrs. More on the design: dose 10 mg/kg, route oral. Format: ADME, organism-based. Particulars: read-out: BPR. The method in brief: as §5
The nature of data set [20]: Cmax in Sprague-Dawley rat at 3 mg/kg, po and 1 mg/kg, iv. Particulars: in vivo. The format is ADME, organism-based. The method in brief: as §4
A short description of data set [21]: Ratio of drug level in brain to plasma of Sprague-Dawley rat at 10 mg/kg, po after 2 hrs. Format: ADME, organism-based. More on the design: dose 10 mg/kg, route oral. The following applies: read-out: BPR. The method in brief:
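Sprague-Dawley rats were dosed orally at 10 mg/kg. Brain (nmol/g) and plasma concentrations were measured 2 h later, and the brain-to-plasma ratio was taken from these.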

For `C[C@@H]1NC(c2cccc(=O)[nH]2)=N[C@@]1(c1ccc(F)cc1)c1ccc(F)nc1`, the concentration at 0.05 h in [1] was found to be 5.3 µM.
On the same count and under the same terms, for `C[C@@H]1NC(c2cccc(O)n2)=NC1(c1ccc(F)cc1)c1ccc(F)cc1` the value was 2.6 µM; for `C[C@@H]1NC(c2ccnc(C#N)c2)=N[C@@]1(c1ccc(F)cc1)c1ccc(F)nc1`, 4.3 µM.
For `C[C@@H]1NC(c2ccc(=O)n(C(F)F)c2)=N[C@@]1(c1ccc(F)cc1)c1ccc(F)nc1`, the concentration at 2 h in [2] came out at 2.2 µM; in data set [3], 8.36 µM; in data set [15], 7.01 µM. In addition, the Vd in data set [4] was 3.8 L/kg; in data set [12], 2.6 L/kg. Also, the bioavailability in [5] and in data set [17] was 92% throughout. Also, the AUC(0-inf) (as a rule, the area under the concentration-time curve extrapolated to infinity) in data set [6] was 11 µM·h; in data set [7], 4.8 µM·h. For the same molecule, the Kp at 2 h in data set [8] came to 0.48; in data set [19], 2.05; in [21] it was 0.42. Besides, the figures for the Drug uptake in the data set with Brain [9], in the data set on Brain [10] and with Brain [14] were 0.91 nmol/g, 4 nmol/g and 14.8 nmol/g, respectively. The concentration at 10 min is 26.9 µM in [11], 14.3 µM in data set [16] and 7.7 µM in [18]. The Cmax (in general, the peak of the concentration-time curve) in data set [13] was 0.64 µM; in data set [20], 1.1 µM.
Take `C[C@@H]1NC(c2cnccn2)=N[C@@]1(c1ccc(F)cc1)c1ccc(F)nc1`: the concentration at 0.05 h in data set [1] was 5.1 µM.
In the case of `C[C@@H]1NC(c2cc(C#N)ccn2)=N[C@@]1(c1ccc(F)cc1)c1ccc(F)nc1`, in data set [1], the concentration at 0.05 h was found to be 6.3 µM.
The same measure, in the same setting: for `C[C@@H]1NC(c2cccc(S(N)(=O)=O)c2)=N[C@@]1(c1ccc(F)cc1)c1ccc(F)nc1` the value was 4.9 µM.

The values above are taken from ChEMBL document CHEMBL1781958, “Discovery of pyridone-containing imidazolines as potent and selective inhibitors of neuropeptide Y Y5 receptor” (Bioorg Med Chem, 2009).
